# Experimental data: ChEMBL document CHEMBL1155581, “A-Type proanthocyanidin trimers from cranberry that inhibit adherence of uropathogenic P-fimbriated Escherichia coli” (J Nat Prod, 2000)
# The source made the active and inactive calls. The rule behind the calls is not given here.
# What was measured:
# Format in all cases: functional, organism-based
# [1] = system: Escherichia coli; assay: Antiadherent activity against P-fimbriated Escherichia coli in human erythrocyte assessed as suppression of agglutination using latex beads coated with P receptor analogue at 0.3 mg/ml
# Summary of the method: (§1)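 Uropathogenic P-fimbriated E. coli from patient urine, grown in tryptose broth 16 h at 37 °C, then overnight on CFA plates. Washed cells at 5 × 10^8/mL in PBS pH 7.0. Compounds in PBS neutralized with 1 N NaOH, 2-fold serial dilutions, 30 µL with 10 µL bacteria for 10 min at RT with shaking. 3% A1 Rh+ human RBCs or P-receptor-coated latex beads added separately, 20 min RT. Agglutination suppression scored microscopically (+/−).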
# [2] = system: Escherichia coli; assay: Antiadherent activity against P-fimbriated Escherichia coli in human erythrocyte assessed as suppression of agglutination using latex beads coated with P receptor analogue at 0.6 mg/ml; summary of the method: as §1
# [3] = system: Escherichia coli; assay: Antiadherent activity against P-fimbriated Escherichia coli in human erythrocyte assessed as suppression of agglutination using latex beads coated with P receptor analogue at 1.2 mg/ml; summary of the method: as §1
# [4] = system: Escherichia coli; assay: Antiadherent activity against P-fimbriated Escherichia coli in human erythrocyte assessed as suppression of agglutination using latex beads coated with P receptor analogue at 0.15 mg/ml; summary of the method: as §1
# [5] = system: Escherichia coli; assay: Antiadherent activity against P-fimbriated Escherichia coli in human erythrocyte assessed as suppression of agglutination using latex beads coated with P receptor analogue at 2.4 mg/ml; summary of the method: as §1
Structure (SMILES),Activity [1],Activity [2],Activity [3],Activity [4],Activity [5]
Oc1cc(O)c2c(c1)O[C@@]1(c3ccc(O)c(O)c3)Oc3cc(O)c4c(c3[C@@H]2[C@H]1O)O[C@H](c1ccc(O)c(O)c1)[C@H](O)C4,inactive,inactive,inactive,inactive,Active
Oc1cc(O)c2c(c1)O[C@H](c1ccc(O)c(O)c1)[C@H](O)[C@H]2c1c(O)cc(O)c2c1O[C@H](c1ccc(O)c(O)c1)[C@H](O)C2,inactive,inactive,inactive,inactive,inactive
Oc1cc(O)c2c(c1)O[C@H](c1ccc(O)c(O)c1)[C@H](O)[C@H]2c1c(O)cc(O)c2c1O[C@@]1(c3ccc(O)c(O)c3)Oc3cc(O)c4c(c3[C@@H]2[C@H]1O)O[C@H](c1ccc(O)c(O)c1)[C@H](O)C4,inactive,Active,Active,inactive,Active
Oc1cc(O)c2c(c1)O[C@@]1(c3ccc(O)c(O)c3)Oc3cc(O)c4c(c3[C@@H]2[C@H]1O)O[C@H](c1ccc(O)c(O)c1)[C@H](O)[C@H]4c1c(O)cc(O)c2c1O[C@H](c1ccc(O)c(O)c1)[C@H](O)C2 [CINNAMTANNIN B1],Active,Active,Active,Not Active,Active
Oc1cc(O)c2c(c1)O[C@H](c1ccc(O)c(O)c1)[C@H](O)C2,inactive,inactive,inactive,inactive,inactive
Oc1cc(O)c2c(c1)O[C@H](c1ccc(O)c(O)c1)[C@H](O)[C@H]2c1c(O)cc2c(c1O)[C@@H]1c3c(cc(O)c4c3O[C@H](c3ccc(O)c(O)c3)[C@H](O)C4)O[C@](c3ccc(O)c(O)c3)(O2)[C@@H]1O,Active,Active,Active,inactive,Active
